For assay [1], the target named is G protein-coupled receptor kinase 5 (Homo sapiens) (UniProt P34947). Kind of assay: Inhibition of human recombinant GPRK5 at 40 nM related to control ULK1.
The target in assay [2] is NT-3 growth factor receptor (Homo sapiens) (UniProt Q16288). Kind of assay: Inhibition of human recombinant TRKC at 40 nM in presence of ATP by radiometric assay relative to control.
Assay [3] concerns the target cAMP-dependent protein kinase catalytic subunit alpha (Homo sapiens) (UniProt P17612). Kind of assay: Inhibition of human recombinant PKACalpha at 40 nM related to control ULK1.
Assay [4] has as its target Calcium/calmodulin-dependent protein kinase type II subunit beta (Homo sapiens) (UniProt Q13554). Kind of assay: Inhibition of human recombinant CaMK2b at 40 nM related to control ULK1.
The target in assay [5] is Tyrosine-protein kinase Fer (Homo sapiens) (UniProt P16591). The assay is described as follows: Inhibition of human recombinant FER at 500 nM in presence of ATP by radiometric assay relative to control.
The target of assay [6] is Bone morphogenetic protein receptor type-1B (Homo sapiens) (UniProt O00238). The assay is described as follows: Inhibition of human recombinant BMPR1B at 500 nM related to control ULK1.
Assay [7] has as its target Calcium/calmodulin-dependent protein kinase type II subunit beta (Homo sapiens) (UniProt Q13554). Kind of assay: Inhibition of human recombinant CaMK2b at 500 nM in presence of ATP by radiometric assay relative to control.
Assay [8] deals with T1, Testis-specific serine/threonine-protein kinase 2 (Homo sapiens) (UniProt Q96PF2).
T1 sequence (whole entry): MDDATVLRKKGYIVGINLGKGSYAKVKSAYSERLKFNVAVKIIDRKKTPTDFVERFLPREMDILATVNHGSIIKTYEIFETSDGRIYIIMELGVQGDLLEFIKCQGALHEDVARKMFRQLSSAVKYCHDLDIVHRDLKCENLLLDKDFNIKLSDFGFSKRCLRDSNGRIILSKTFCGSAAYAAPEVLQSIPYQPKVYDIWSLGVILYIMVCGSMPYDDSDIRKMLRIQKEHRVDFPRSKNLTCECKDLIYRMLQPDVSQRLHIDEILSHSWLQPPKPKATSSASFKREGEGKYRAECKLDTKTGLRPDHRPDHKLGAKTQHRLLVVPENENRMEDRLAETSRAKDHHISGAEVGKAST
Kind of assay: Inhibition of human recombinant TSSK2 at 500 nM in presence of ATP by radiometric assay relative to control.

Assay [9] has as its target Focal adhesion kinase 1 (Homo sapiens) (UniProt Q05397). The assay is described as follows: Inhibition of human recombinant FAK at 500 nM related to control ULK1.
The target of assay [10] is Serine/threonine-protein kinase WNK2 (Homo sapiens) (UniProt Q9Y3S1). The assay is described as follows: Inhibition of human recombinant Wnk2 at 500 nM in presence of ATP by radiometric assay relative to control.
Assay [11] deals with Protein-tyrosine kinase 2-beta (Homo sapiens) (UniProt Q14289). Kind of assay: Inhibition of human recombinant PYK2 at 500 nM related to control ULK1.
Assay [12] has as its target Casein kinase I isoform gamma-3 (Homo sapiens) (UniProt Q9Y6M4). The assay is described as follows: Inhibition of human recombinant CK1g3 at 500 nM in presence of ATP by radiometric assay relative to control.
Assay [13] addresses T2, Inhibitor of nuclear factor kappa-B kinase subunit alpha (Homo sapiens) (UniProt O15111).
T2 sequence (whole entry): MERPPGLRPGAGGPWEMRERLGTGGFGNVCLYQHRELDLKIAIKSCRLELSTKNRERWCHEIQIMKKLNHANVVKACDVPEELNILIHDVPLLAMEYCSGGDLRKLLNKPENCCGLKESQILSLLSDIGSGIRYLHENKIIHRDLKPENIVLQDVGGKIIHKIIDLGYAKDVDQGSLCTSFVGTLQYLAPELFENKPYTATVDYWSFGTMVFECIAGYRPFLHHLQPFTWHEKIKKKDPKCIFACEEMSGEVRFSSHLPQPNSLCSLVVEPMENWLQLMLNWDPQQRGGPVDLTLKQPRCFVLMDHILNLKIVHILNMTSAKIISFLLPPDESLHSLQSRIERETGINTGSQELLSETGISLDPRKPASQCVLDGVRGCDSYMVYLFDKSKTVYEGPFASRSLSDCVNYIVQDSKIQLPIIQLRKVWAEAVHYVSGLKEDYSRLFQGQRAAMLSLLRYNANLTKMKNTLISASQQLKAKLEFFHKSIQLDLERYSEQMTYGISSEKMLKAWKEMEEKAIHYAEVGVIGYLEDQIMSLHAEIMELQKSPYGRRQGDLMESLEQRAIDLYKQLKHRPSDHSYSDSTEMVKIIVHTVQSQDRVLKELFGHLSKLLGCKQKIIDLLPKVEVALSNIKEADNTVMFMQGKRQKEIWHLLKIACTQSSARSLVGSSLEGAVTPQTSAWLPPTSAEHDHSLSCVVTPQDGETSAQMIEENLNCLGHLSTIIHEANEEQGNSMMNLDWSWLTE
The assay is described as follows: Inhibition of human recombinant IKKa at 15 nM related to control ULK1.

Assay [14] has as its target RAF proto-oncogene serine/threonine-protein kinase (Homo sapiens) (UniProt P04049). Kind of assay: Inhibition of human recombinant RAF1 at 15 nM in presence of ATP by radiometric assay relative to control.
Assay [15] concerns the target 5'-AMP-activated protein kinase catalytic subunit alpha-2 (Homo sapiens) (UniProt P54646). Kind of assay: Inhibition of human recombinant AMPKa2 at 15 nM in presence of ATP by radiometric assay relative to control. The procedure, abridged: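 Panel of 327 recombinant human kinases, each assayed in vitro by radiometric activity assay in duplicate at a single inhibitor concentration per compound, chosen with reference to its ULK1 inhibition. Activity remaining was expressed as percent of vehicle control, and percent inhibition was calculated as 100 minus percent activity remaining.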

Chain of Calcium/calmodulin-dependent protein kinase type II subunit beta (Homo sapiens) (Q13554 whole entry): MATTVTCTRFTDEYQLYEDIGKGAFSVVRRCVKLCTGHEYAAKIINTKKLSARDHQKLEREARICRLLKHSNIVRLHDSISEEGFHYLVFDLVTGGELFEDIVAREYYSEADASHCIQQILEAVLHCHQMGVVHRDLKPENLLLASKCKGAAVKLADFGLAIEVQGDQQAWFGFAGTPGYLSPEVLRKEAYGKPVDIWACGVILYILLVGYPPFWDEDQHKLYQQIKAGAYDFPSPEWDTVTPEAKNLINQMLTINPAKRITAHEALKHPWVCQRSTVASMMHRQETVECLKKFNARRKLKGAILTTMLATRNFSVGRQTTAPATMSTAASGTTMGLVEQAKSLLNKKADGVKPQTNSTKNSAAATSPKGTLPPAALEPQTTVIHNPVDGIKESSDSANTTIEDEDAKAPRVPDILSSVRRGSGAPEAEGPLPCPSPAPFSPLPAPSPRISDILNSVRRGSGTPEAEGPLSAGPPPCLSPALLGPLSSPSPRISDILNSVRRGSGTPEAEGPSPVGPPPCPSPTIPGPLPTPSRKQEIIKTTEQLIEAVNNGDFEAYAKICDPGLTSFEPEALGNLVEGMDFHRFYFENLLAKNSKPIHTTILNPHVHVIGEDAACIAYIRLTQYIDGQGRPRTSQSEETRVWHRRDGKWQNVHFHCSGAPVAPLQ
Chain of NT-3 growth factor receptor (Homo sapiens) (Q16288 32-839 limits assumed): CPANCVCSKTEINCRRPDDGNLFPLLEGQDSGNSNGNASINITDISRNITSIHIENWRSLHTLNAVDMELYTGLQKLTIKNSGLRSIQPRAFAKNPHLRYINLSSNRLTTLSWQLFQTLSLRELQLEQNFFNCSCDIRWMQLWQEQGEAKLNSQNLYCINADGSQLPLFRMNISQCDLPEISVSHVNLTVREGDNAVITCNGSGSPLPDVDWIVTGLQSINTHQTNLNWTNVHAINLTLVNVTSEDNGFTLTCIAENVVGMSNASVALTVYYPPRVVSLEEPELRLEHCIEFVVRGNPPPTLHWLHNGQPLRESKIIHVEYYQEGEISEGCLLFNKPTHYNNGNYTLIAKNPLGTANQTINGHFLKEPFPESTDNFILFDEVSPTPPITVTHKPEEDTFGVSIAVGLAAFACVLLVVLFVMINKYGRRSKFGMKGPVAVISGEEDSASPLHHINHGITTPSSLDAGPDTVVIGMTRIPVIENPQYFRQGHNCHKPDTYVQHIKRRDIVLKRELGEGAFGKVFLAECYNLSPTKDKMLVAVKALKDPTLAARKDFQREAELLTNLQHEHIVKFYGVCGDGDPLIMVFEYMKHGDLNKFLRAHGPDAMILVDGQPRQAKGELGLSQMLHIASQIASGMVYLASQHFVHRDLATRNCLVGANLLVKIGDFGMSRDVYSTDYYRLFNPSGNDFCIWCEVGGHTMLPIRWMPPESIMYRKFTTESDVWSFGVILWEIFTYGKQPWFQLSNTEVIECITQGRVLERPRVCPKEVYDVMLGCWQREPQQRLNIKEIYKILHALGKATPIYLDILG
Chain of Tyrosine-protein kinase Fer (Homo sapiens) (P16591 whole entry, looked up): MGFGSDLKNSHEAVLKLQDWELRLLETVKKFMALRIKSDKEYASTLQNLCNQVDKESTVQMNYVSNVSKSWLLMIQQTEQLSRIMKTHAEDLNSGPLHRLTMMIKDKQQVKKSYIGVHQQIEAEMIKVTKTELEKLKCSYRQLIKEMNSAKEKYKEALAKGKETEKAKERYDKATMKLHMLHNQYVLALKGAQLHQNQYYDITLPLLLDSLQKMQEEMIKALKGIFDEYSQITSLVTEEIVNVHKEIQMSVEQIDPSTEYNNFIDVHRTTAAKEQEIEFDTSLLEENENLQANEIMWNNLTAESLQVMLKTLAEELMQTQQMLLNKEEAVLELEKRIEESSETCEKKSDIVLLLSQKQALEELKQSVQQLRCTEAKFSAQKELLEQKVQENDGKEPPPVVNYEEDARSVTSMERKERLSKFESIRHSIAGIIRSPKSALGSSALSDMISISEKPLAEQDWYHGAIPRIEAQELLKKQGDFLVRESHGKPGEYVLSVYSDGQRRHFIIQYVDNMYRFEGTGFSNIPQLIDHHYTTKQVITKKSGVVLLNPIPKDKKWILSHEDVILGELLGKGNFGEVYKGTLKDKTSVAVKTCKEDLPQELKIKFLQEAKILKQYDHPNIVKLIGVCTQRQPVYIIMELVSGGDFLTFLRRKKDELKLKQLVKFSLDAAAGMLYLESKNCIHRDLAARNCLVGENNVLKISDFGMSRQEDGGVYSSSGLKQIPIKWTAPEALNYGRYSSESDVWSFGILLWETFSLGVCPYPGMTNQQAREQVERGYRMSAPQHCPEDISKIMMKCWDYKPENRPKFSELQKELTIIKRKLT
Chain of G protein-coupled receptor kinase 5 (Homo sapiens) (P34947 whole entry, looked up): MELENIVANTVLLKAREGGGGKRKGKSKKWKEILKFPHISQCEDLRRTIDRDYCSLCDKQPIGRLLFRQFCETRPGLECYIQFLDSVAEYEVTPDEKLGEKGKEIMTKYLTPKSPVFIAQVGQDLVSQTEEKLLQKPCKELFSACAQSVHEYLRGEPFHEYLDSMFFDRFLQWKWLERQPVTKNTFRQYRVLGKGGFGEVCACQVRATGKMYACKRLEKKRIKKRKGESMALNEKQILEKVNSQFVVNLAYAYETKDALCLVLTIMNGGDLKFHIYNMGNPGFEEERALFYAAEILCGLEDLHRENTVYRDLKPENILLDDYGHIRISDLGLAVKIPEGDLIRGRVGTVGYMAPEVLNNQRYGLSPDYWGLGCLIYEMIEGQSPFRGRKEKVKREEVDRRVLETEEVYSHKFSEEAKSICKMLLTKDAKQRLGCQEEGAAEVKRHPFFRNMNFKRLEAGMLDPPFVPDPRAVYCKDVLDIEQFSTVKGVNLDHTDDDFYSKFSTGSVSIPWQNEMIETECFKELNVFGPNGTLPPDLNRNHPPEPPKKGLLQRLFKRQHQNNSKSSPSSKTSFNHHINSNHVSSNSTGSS
Chain of Focal adhesion kinase 1 (Homo sapiens) (Q05397 2-1052 limits assumed): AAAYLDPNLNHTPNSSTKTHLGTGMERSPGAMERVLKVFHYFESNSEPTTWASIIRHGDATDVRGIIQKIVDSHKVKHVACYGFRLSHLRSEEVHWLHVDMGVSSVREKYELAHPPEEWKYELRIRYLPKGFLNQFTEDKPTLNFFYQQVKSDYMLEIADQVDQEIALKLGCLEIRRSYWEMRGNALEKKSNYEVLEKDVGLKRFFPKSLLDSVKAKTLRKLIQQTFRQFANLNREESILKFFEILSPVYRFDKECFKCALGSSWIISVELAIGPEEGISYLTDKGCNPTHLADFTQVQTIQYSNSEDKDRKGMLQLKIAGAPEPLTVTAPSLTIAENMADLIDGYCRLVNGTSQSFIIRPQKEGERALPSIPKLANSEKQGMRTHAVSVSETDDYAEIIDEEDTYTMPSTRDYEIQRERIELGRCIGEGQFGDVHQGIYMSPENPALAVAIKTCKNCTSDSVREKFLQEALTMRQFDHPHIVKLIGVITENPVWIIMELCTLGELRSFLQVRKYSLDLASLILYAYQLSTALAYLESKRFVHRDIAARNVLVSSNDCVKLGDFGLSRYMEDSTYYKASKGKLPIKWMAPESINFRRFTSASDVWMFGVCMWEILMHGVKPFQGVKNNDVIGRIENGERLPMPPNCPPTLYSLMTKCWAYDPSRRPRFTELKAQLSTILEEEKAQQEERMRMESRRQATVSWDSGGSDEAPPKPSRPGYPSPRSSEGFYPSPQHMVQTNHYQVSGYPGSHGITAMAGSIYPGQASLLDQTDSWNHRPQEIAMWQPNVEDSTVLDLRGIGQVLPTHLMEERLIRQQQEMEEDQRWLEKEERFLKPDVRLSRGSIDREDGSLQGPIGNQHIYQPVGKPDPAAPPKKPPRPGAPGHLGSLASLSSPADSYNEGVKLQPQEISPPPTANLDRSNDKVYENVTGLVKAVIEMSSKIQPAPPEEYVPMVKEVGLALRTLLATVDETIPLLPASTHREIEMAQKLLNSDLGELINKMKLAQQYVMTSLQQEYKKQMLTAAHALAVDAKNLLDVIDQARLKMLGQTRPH
Chain of Protein-tyrosine kinase 2-beta (Homo sapiens) (Q14289 whole entry, looked up, canonical isoform): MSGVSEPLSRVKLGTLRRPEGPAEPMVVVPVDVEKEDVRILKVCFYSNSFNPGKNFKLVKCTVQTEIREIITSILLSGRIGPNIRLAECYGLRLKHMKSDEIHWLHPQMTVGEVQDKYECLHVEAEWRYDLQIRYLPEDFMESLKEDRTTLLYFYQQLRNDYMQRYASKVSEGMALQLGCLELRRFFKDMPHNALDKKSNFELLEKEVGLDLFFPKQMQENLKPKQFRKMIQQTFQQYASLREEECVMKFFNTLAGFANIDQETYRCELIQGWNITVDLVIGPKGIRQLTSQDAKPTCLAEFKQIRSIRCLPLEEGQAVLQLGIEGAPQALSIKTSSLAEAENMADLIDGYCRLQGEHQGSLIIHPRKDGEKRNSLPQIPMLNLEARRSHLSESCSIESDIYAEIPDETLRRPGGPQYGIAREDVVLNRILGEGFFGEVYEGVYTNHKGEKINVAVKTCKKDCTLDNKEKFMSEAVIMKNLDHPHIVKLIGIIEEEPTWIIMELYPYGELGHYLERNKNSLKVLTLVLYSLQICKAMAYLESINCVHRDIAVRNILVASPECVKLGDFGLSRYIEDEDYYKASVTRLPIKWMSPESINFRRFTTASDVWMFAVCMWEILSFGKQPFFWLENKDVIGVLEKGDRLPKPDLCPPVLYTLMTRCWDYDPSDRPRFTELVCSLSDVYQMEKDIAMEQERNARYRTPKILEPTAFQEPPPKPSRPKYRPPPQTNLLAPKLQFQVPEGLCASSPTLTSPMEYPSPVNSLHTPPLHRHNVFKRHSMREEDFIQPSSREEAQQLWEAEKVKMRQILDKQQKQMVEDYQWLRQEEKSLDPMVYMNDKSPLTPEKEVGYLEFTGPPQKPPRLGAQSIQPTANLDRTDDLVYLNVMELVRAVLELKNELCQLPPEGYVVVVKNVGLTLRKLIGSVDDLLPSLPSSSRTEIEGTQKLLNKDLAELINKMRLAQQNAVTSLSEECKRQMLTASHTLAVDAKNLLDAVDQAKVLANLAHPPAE

In the case of `O=C(N[C@@H](C1CC1)C(F)(F)F)c1cc(-c2cnn3cc(-c4ccc(F)cc4)cnc23)cs1`, the fold change (FC) in assay [1] was determined as 0.01; in assay [3] it was 0; in assay [4], 0. The inhibition in assay [2] was found to be 0%.
Turning to `CNC(=O)c1ccccc1Oc1nc(Nc2cc(OC)c(OC)c(OC)c2)ncc1Br`, the inhibition stood at 0% in [5]; 0% in assay [7]; 2% in [8]; 1% in [10]; 0% in assay [12]. Also, the fold change (FC) in assay [6] came out at 0; in assay [9], 0.96; in assay [11], 0.72.
Regarding `CC(C)[C@H](NC(=O)c1cc(-c2cnn3cc(-c4ccc(OCCN5CCCCC5)cc4)cnc23)cs1)C(F)(F)F`, in [13], the fold change (FC) came to 0.01. The inhibition in assay [14] is 8%; in assay [15], 83%.

As usually defined, the inhibition is the percentage by which the read-out fell short of the control.

Source of the values: ChEMBL document CHEMBL5653631, “A Potent and Selective ULK1 Inhibitor Suppresses Autophagy and Sensitizes Cancer Cells to Nutrient Stress” (iScience, 2018).
